In ChEMBL document CHEMBL1121573, “2-(Aminomethyl)phenols, a new class of saluretic agents. 1. Effects of nuclear substitution” (J Med Chem, 1980):

Columns and labels:
[1] = system: Rattus norvegicus; assay: Compound administered orally at a dose of 81 mg/kg was evaluated for salidiuretic activity measured as sodium ion excretion in Rat; format: ADME, organism-based, Urine; design: dose 81 mg/kg, route oral; unit not given beside the values; conditions: in vivo, po
Procedure, shortened: (§1)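 Female Charles-River rats (150–170 g), overnight on sugar diet with water ad libitum. Compound dissolved in DMF, diluted with water containing Tween 80 (final 4% DMF), given po in 5.0 mL; concurrent vehicle placebo. Three rats per metabolism cage; 0–5 h urine analysed for Na+, K+, Cl-. Values: mequiv × 100 per cage, geometric means of three cages per dose; scored 0–6 by Na+.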

[2] = Compound administered orally at a dose of 5 mg/kg was evaluated for salidiuretic activity measured as sodium ion excretion in Rat; format: organism-based; design: dose 5 mg/kg; conditions: Urine; procedure, shortened: as §1
[3] = system: Rattus norvegicus; assay: Evaluated for salidiuretic activity measured as sodium ion excretion in Rat, administered orally at a dose of 50 mg/kg; format: functional, Urine; design: unit not given beside the values; conditions: route oral; procedure, shortened: as §1
[4] = system: Canis familiaris; assay: Compound administered intravenously at a dose of 5 mg/kg was evaluated for salidiuretic activity measured as sodium ion excretion in Dog; act above 5 mg/kg; format: ADME, organism-based, Canis lupus familiaris, Urine; conditions: in vivo, iv
Procedure, shortened: (§2)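 Conditioned female mongrel dogs, postabsorptive, water-loaded (500 mL po) 1 h before sodium pentobarbital anesthesia (30 mg/kg iv). Bladder catheter; creatinine 4 g sc; phosphate–mannitol buffer pH 7.4 infused (3.0 mL/min) throughout. […] Urine Na+ measured; response scored 0–6.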

[5] = Evaluated for salidiuretic activity measured as sodium ion excretion in Rat, administered orally at a dose of 16.5 mg/kg; format: organism-based; design: dose 16.5 mg/kg; conditions: Urine; procedure, shortened: as §1
[6] = system: Rattus norvegicus; assay: Oral diuretic activity was evaluated by measuring Cl- excretion in Rat at 27 mg/kg after […] ( 0-5 hr); format: ADME, organism-based, Urine; design: dose 27 mg/kg, route intraperitoneal; conditions: in vivo
[7] = system: Canis familiaris; assay: Oral diuretic activity was evaluated by measuring K+ excretion in dog at 1 mg/kg after ip administration ( 0-6 hr); format: ADME, organism-based, Canis lupus familiaris, Urine; design: dose 1 mg/kg, route intraperitoneal; conditions: in vivo
Procedure, shortened: (§3)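 Spontaneous urine was pooled with bladder urine collected by catheterization at 6 h. Volume was measured and Na+, K+ and Cl− were determined by standard methods. Values are geometric means.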

[8] = system: Canis familiaris; assay: Oral diuretic activity was evaluated by measuring Na+ excretion in dog at 1 mg/kg after ip administration ( 0-6 hr); format: ADME, organism-based, Canis lupus familiaris, Urine; design: dose 1 mg/kg, route intraperitoneal; conditions: in vivo; procedure, shortened: as §3
[9] = system: Rattus norvegicus; assay: Oral diuretic activity was evaluated by measuring Na+ excretion in Rat at 9 mg/kg […] ( 0-5 hr); format: ADME, organism-based, Urine; design: dose 9 mg/kg; conditions: in vivo, ip
Procedure, shortened: (§4)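 Female Charles-River rats (150–170 g) were kept overnight on a sugar diet with water ad libitum. Compound was dissolved in DMF, then diluted with water containing Tween 80 (3 drops/100 mL) to a final 4% DMF, and given po in 5.0 mL. Rats were housed three per metabolism cage. Urine from 0–5 h was analysed for Na+, K+ and Cl−, with concurrent placebo controls. Values are mequiv × 100 per cage, geometric mean of three cages per dose.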

[10] = system: Canis familiaris; assay: Oral diuretic activity was evaluated by measuring Cl- excretion in dog at 1 mg/kg after […] ( 0-6 hr); format: ADME, organism-based, Canis lupus familiaris, Urine; design: dose 1 mg/kg, route intraperitoneal; conditions: in vivo
[11] = system: Canis familiaris; assay: Oral diuretic activity was evaluated by measuring Na+ excretion in dog at 10 mg/kg after […] ( 0-6 hr); format: ADME, organism-based, Canis lupus familiaris, Urine; design: dose 10 mg/kg; conditions: in vivo
Procedure, shortened: (§5)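 Dogs; spontaneous urine was pooled with bladder urine drained by catheter at the end of 6 h. Urine volume was measured, and aliquots were assayed for Na+, K+ and Cl− by standard methods. Values are geometric means, expressed as mequiv over 0–6 h.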

[12] = system: Canis familiaris; assay: Oral diuretic activity was evaluated by measuring K+ excretion in dog at 10 mg/kg after ip administration ( 0-6 hr); format: ADME, organism-based, Canis lupus familiaris, Urine; design: dose 10 mg/kg, route intraperitoneal; conditions: in vivo; procedure, shortened: as §3
[13] = system: Canis familiaris; assay: Compound administered intravenously at a dose of 5 mg/kg was evaluated for salidiuretic activity measured as sodium ion excretion in Dog; Value ranges from 800-899; format: ADME, organism-based, Canis lupus familiaris, Urine; design: dose 5 mg/kg, route intravenous; unit not given beside the values; conditions: in vivo, iv; procedure, shortened: as §2
[14] = system: Rattus norvegicus; assay: Oral diuretic activity was evaluated by measuring Cl- excretion in Rat at 81 mg/kg after […] ( 0-5 hr); format: ADME, organism-based, Urine; design: dose 81 mg/kg, route intraperitoneal; conditions: in vivo
[15] = system: Canis familiaris; assay: Oral diuretic activity was evaluated by measuring Cl- excretion in dog at 5 mg/kg after […] ( 0-6 hr); format: ADME, organism-based, Canis lupus familiaris, Urine; design: dose 5 mg/kg, route intraperitoneal; conditions: in vivo
[16] = system: Rattus norvegicus; assay: Oral diuretic activity was evaluated by measuring K+ excretion in Rat at 3 mg/kg after […] ( 0-5 hr); format: ADME, organism-based, Urine; design: dose 3 mg/kg
Procedure, shortened: (§6)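 Female Charles-River rats (150–170 g) were kept overnight on a sugar diet with water ad libitum. Test substance was dissolved in DMF and diluted with water containing Tween 80 to a final 4% DMF vehicle, then given po in 5.0 mL. Rats were housed three per metabolism cage, and 0–5 h urine was assayed for Na⁺, K⁺ and Cl⁻ alongside concurrent placebo groups. Values are mequiv × 100 per cage, geometric means of three cages per dose.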

[17] = system: Canis familiaris; assay: Oral diuretic activity was evaluated by measuring Na+ excretion in dog at 5 mg/kg after ip administration ( 0-6 hr); format: ADME, organism-based, Canis lupus familiaris, Urine; design: dose 5 mg/kg, route intraperitoneal; conditions: in vivo
Procedure, shortened: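 Urine collected over 0–6 h: spontaneous voids were pooled with bladder urine taken by catheterization at 6 h. Urine volume was measured, and aliquots were analysed for Na+, K+ and Cl− by standard methods. Electrolyte excretion is reported as geometric means.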

[18] = system: Canis familiaris; assay: Oral diuretic activity was evaluated by measuring Cl- excretion in dog at 10 mg/kg after […] ( 0-6 hr); format: ADME, organism-based, Canis lupus familiaris, Urine; design: dose 10 mg/kg, route intraperitoneal; conditions: in vivo
[19] = system: Canis familiaris; assay: Oral diuretic activity was evaluated by measuring Na+ excretion in dog at 20 mg/kg after […] ( 0-6 hr); format: ADME, organism-based, Canis lupus familiaris, Urine; design: dose 20 mg/kg; conditions: in vivo; procedure, shortened: as §5
[20] = system: Canis familiaris; assay: Oral diuretic activity was evaluated by measuring K+ excretion in dog at 5 mg/kg after ip administration ( 0-6 hr); format: ADME, organism-based, Canis lupus familiaris, Urine; design: dose 5 mg/kg, route intraperitoneal; conditions: in vivo; procedure, shortened: as §3
[21] = system: Rattus norvegicus; assay: Oral diuretic activity was evaluated by measuring Na+ excretion in Rat at 81 mg/kg […] ( 0-5 hr); format: ADME, organism-based, Urine; design: dose 81 mg/kg; procedure, shortened: as §4
[22] = system: Canis familiaris; assay: Oral diuretic activity was evaluated by measuring K+ excretion in dog at 20 mg/kg after ip administration ( 0-6 hr); format: ADME, organism-based, Canis lupus familiaris, Urine; design: dose 20 mg/kg, route intraperitoneal; conditions: in vivo; procedure, shortened: as §3
[23] = system: Rattus norvegicus; assay: Oral diuretic activity was evaluated by measuring Cl- excretion in Rat at 9 mg/kg […] ( 0-5 hr); format: ADME, organism-based, Urine; design: dose 9 mg/kg; conditions: in vivo; procedure, shortened: as §6
[24] = system: Rattus norvegicus; assay: Oral diuretic activity was evaluated by measuring Na+ excretion in Rat at 27 mg/kg after […] ( 0-5 hr); format: ADME, organism-based, Urine; design: dose 27 mg/kg; procedure, shortened: as §4
[25] = system: Rattus norvegicus; assay: Oral diuretic activity was evaluated by measuring K+ excretion in Rat at 9 mg/kg […] ( 0-5 hr); format: ADME, organism-based, Urine; design: dose 9 mg/kg; procedure, shortened: as §6
[26] = system: Rattus norvegicus; assay: Oral diuretic activity was evaluated by measuring K+ excretion in Rat at 81 mg/kg […] ( 0-5 hr); format: ADME, organism-based, Urine; design: dose 81 mg/kg; procedure, shortened: as §6
[27] = system: Rattus norvegicus; assay: Oral diuretic activity was evaluated by measuring Cl- excretion in Rat at 3 mg/kg after […] ( 0-5 hr); format: ADME, organism-based, Urine; design: dose 3 mg/kg, route intraperitoneal; conditions: in vivo
[28] = system: Rattus norvegicus; assay: Maximum fall in mean arterial blood pressure was measured in SH rats when compound was administered at 20 mg/kg perorally; format: functional; conditions: route oral
[29] = system: Rattus norvegicus; assay: Oral diuretic activity was evaluated by measuring K+ excretion in Rat at 27 mg/kg after […] ( 0-5 hr); format: ADME, organism-based, Urine; design: dose 27 mg/kg; conditions: in vivo; procedure, shortened: as §6
[30] = system: Rattus norvegicus; assay: Oral diuretic activity was evaluated by measuring Na+ excretion in Rat at 3 mg/kg […] ( 0-5 hr); format: ADME, organism-based, Urine; design: dose 3 mg/kg; conditions: in vivo, ip; procedure, shortened: as §4
[31] = system: Canis familiaris; assay: Oral diuretic activity was evaluated by measuring Cl- excretion in dog at 20 mg/kg after […] ( 0-6 hr); format: ADME, organism-based, Canis lupus familiaris, Urine; design: dose 20 mg/kg, route intraperitoneal; conditions: in vivo

NCc1cc(Cl)cc(Cl)c1O
Diuretic activity [1]: 2.4
Diuretic activity [2]: 0.4
Diuretic activity [3]: 1.8
Diuretic activity [4]: active above 5 mg/kg
Diuretic activity [5]: 0.6

Cl.NCc1c(O)c(Cl)cc(Cl)c1Cl
Diuretic activity [6]: 2.36
Diuretic activity [7]: 2.25
Diuretic activity [8]: 5.25
Diuretic activity [9]: 0.94
Diuretic activity [10]: 6.5
Diuretic activity [11]: 20.64
Diuretic activity [12]: 5
Diuretic activity [13]: 800
Diuretic activity [1]: 2.9
Diuretic activity [14]: 3.47
Diuretic activity [2]: 0.5
Diuretic activity [15]: 19.63
Diuretic activity [16]: 0.25
Diuretic activity [3]: 2.4
Diuretic activity [17]: 14.75
Diuretic activity [18]: 27.27
Diuretic activity [19]: 37.25
Diuretic activity [20]: 4.5
Diuretic activity [21]: 2.77
Diuretic activity [22]: 8.25
Diuretic activity [23]: 1.19
Diuretic activity [24]: 1.89
Diuretic activity [5]: 1.4
Diuretic activity [25]: 0.32
Diuretic activity [26]: 0.6
Diuretic activity [27]: 0.46
MAP [28]: 18 mmHg
Diuretic activity [29]: 0.45
Diuretic activity [30]: 0.41
Diuretic activity [31]: 50.25
